For series [1] the following is noted: stated without reference; cited from earlier work.
Another series has as its system IDO1. The note with it: patients with advanced solid tumors; cited from earlier work.
In series [2] the test system is plasma kynurenine production. The note with it: cited from earlier work.
Series [3] is described as follows: Epacadostat plasma pharmacokinetics, noncompartmental analysis. The note with it: steady state cycle 1/day 8; for AUC / half-life / Tmax: human, plasma, oral; for AUC: AUC0-τ; for half-life: t ½; for Tmax: t max, median (range). Format: in vivo, human. The method, boiled down: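 Test compound 100 mg oral bid (B, C); pembrolizumab 200 mg IV q3w. A: oxaliplatin 85, leucovorin 400, 5-FU 400 mg/m2 bolus then 1200 mg/m2 per day over 46 h; days 1, 15, 28-day cycles. B: nab-paclitaxel 125, gemcitabine 1000 mg/m2; days 1, 8, 15, 28-day cycles. C: paclitaxel 200 mg/m2, carboplatin AUC 6; day 1, 21-day cycles.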

A further series concerns advanced melanoma. The note with it: patients with advanced melanoma; median follow-up of 12.4 months; cited from earlier work.
The mark [4] stands for this setting: group A, mFOLFOX6, individual value (n ≤ 2).
Setting [5] is: group C, paclitaxel and carboplatin, individual values (n ≤ 2).
Setting [6] is: group D, pemetrexed and platinum agent, individual value (n ≤ 2).
Setting [7] is: group G, 5-FU and platinum agent, individual values (n ≤ 2).
The mark [8] stands for this setting: 100 mg twice daily, group B, nab-paclitaxel and gemcitabine, individual value (n ≤ 2).

“And” between values parts separate entries of the source, which are not always exact repeats. Equal values may be shown once.

For the compound `NS(=O)(=O)NCCNc1nonc1C(=NO)Nc1ccc(F)c(Br)c1` [Epacadostat], the clearance mechanism result in series [1] was “cleared predominantly by hepatic glucuronidation”. The “metabolism of tryptophan to kynurenine, whole blood assays” value in the series on IDO1 is on record as “effectively inhibits”. Besides, the “percentage decrease in kynurenine levels from baseline to day 15” value with IDO1 was “dose dependent”. Also, the maximally tolerated dose in series [2] is given as 600 mg BID. Also, the “epacadostat dose required for suppression of plasma kynurenine production” value in series [2] (in combination with pembrolizumab, retrospective analysis) was 600 mg BID. Further, the CLss/F in series [3] (setting [4]) was 81.7 L/h; in series [3] (group B, nab-paclitaxel and gemcitabine, individual value (n ≤ 2)) it was 82.6 L/h; in series [3] (setting [5]), 70.4 L/h and 93.5 L/h; in series [3] (setting [6]), 126 L/h; in series [3] (setting [7]) it was 76.8 L/h and 81.3 L/h. Besides, the AUC0-τ in series [3] (setting [5]) came out at 2.44 µM·h; in series [3] (setting [6]), 1.81 µM·h; in series [3] (setting [7]) it was 2.81 µM·h. Also, the “t ½” value in series [3] (setting [5]) is 2.62 h and 1.07 h; in series [3] (setting [7]), 1.30 h. Moreover, the AUC in series [3] (setting [8]) was found to be 2.76 µM·h; in series [3] (100 mg twice daily, group C, paclitaxel and carboplatin, individual values (n ≤ 2)), 3.24 µM·h; in series [3] (setting [4]) it was 2.79 µM·h; in series [3] (setting [7]), 2.97 µM·h. Also, the half-life in series [3] (setting [8]) is 1.42 h; in series [3] (setting [4]), 1.78 h; in series [3] (setting [6]) it was 1.3 h; in series [3] (setting [7]), 1.35 h. Further, the Tmax in series [3] (group A, mFOLFOX6, N=6) was found to be 2.9 h; in series [3] (group F, gemcitabine and platinum agent, N=7) it was 2.1 h; in series [3] (group G, 5-FU and platinum agent, N=8), 3.1 h.

For the compound `Nc1nc2[nH]cc(CCc3ccc(C(=O)N[C@@H](CCC(=O)O)C(=O)O)cc3)c2c(=O)[nH]1` [pemetrexed, Pemetrexed, reference compound], the clearance mechanism result in series [1] is “cleared by renal excretion”.

On to “placebo plus pembrolizumab: ECHO-301/KEYNOTE-252 control arm: placebo plus the PD-1 inhibitor pembrolizumab”, for which, in the series with advanced melanoma, the “OS (median)” value is “not reached”.

As usually defined, the AUC is the area under the concentration-time curve, a measure of exposure. Lower therefore signals low exposure. As usually defined, the half-life is how long it takes for the measured level to halve. A higher half-life goes with slow decline. A word on the Tmax: it is the time at which the peak concentration occurs.

These data come from paper PMC9632315 (The Oncologist, 2022).
